Published values collected from several papers.
Each line is one published result; the experiments were not run side by side.
OPRK1: Kappa-type opioid receptor (OPRK1, Cavia porcellus, UniProt P41144)
ADRA1A: Alpha-1A adrenergic receptor (ADRA1A, Homo sapiens, UniProt P35348)

| Structure (SMILES) | target | test | conditions | measurement | result |
| --- | --- | --- | --- | --- | --- |
| CCc1cccc(C)c1C[C@H](NC(=O)[C@@H](CCCNC(=N)N)NC(=O)[C@@H](N)Cc1c(C)cc(O)cc1C)C(=O)N[C@@H](CCCCN)C(N)=O | OPRK1 | ligand displacement, radioligand | cell membranes | Ki | 0.000961 µM |
| OC(c1ccc(F)cc1)C(F)(F)CCN1CCC(O)(c2ccc(Cl)cc2)CC1 (racemic) | Histamine H2 receptor (HRH2, Homo sapiens, UniProt P25021) | cell-free assay, radioligand | – | Ki | 4.83 µM |
| CC[C@H](C)[C@H](NC(=O)[C@H](CC(C)C)NC(=O)[C@H](Cc1c[nH]c2ccccc12)NC(=O)[C@H](CCCCN)NC(=O)[C@H](CC(C)C)NC(=O)[C@H](Cc1ccccc1)NC(=O)[C@H](CCC(=O)O)NC(=O)[C@H](CCC(N)=O)NC(=O)[C@@H](NC(=O)[C@H](C)NC(=O)[C@H](CC(C)C)NC(=O)[C@H](CC(=O)O)NC(=O)[C@H](CC(=O)O)NC(=O)[C@H](CC(C)C)NC(=O)[C@H](CC(C)C)NC(=O)[C@H](CCCCN)NC(=O)[C@H](CC(N)=O)NC(=O)[C@H](Cc1ccc(O)cc1)NC(=O)[C@H](CC(=O)O)NC(=O)[C@H](CO)NC(=O)[C@@H](NC(=O)[C@H](Cc1ccccc1)NC(=O)[C@@H](NC(=O)CNC(=O)[C@H](CC(=O)O)NC(=O)[C@H](C)NC(=O)[C@@H](N)Cc1c[nH]cn1)[C@@H](C)O)[C@@H](C)O)[C@@H](C)O)C(=O)N[C@@H](CC(N)=O)C(=O)N[C@@H](CCC(N)=O)C(=O)N[C@@H](CCCCN)C(=O)N[C@H](C(=O)N[C@H](C(=O)N[C@@H](CCC(N)=O)C(=O)O)[C@@H](C)O)C(C)C | Glucagon-like peptide 2 receptor (GLP2R, Homo sapiens, UniProt O95838) | reporter gene, agonist, luciferase | – | EC50 | 0.00141 µM |
| Cc1cccc(C)c1C[C@H](NC(=O)[C@@H](CCCNC(=N)N)NC(=O)[C@@H](N)Cc1c(C)cc(O)cc1C)C(=O)N[C@@H](CCCCN)C(N)=O | OPRK1 | ligand displacement, radioligand | cell membranes | Ki | 0.0047 µM |
| N=C(N)NCCC[C@@H]1NC(=O)[C@H](Cc2ccc(O)cc2)NC(=O)[C@@H](CCCCN)NC(=O)[C@@H](Cc2ccccc2)NC1=O | OPRK1 | ligand displacement, radioligand | cell membranes | Ki | 4.85 µM |
| Cc1cc(O)cc(C)c1C[C@H](N)C(=O)N[C@H](CCCNC(=N)N)C(=O)N[C@@H](Cc1c(C)cccc1C(C)C)C(=O)N[C@@H](CCCCN)C(N)=O | OPRK1 | ligand displacement, radioligand | cell membranes | Ki | 0.000236 µM |
| C[C@@H](NC(=O)[C@@H](N)Cc1ccc(O)cc1)C(=O)NCC(=O)N[C@@H](Cc1ccccc1)C(=O)N(C)CCC[C@@]1(c2ccc(F)cc2)OCc2cc(C#N)ccc21 | ADRA1A | ligand displacement, radioligand | – | Ki | 6.8 µM |
| CSCC[C@H](NC(=O)[C@H](Cc1c[nH]c2ccccc12)NC(=O)[C@@H](N)CO)C(=O)N[C@H](C(=O)N[C@H](C(=O)N1CCC[C@H]1C(=O)N[C@@H](Cc1c[nH]c2ccccc12)C(=O)NCC(=O)N[C@@H](Cc1ccccc1)C(=O)N[C@@H](Cc1c[nH]cn1)C(=O)N[C@@H](CC(C)C)C(=O)N1CCC[C@H]1C(=O)O)[C@@H](C)O)[C@@H](C)O | Chaperonin GroEL (groEL, Escherichia coli, UniProt P0A6F5) | binding, ITC | – | Kd | 1.4 µM |
| Cc1cc(O)cc(C)c1C[C@H](N)C(=O)N[C@H](C)C(=O)NCC(=O)N[C@@H](Cc1ccc(Cl)cc1)C(=O)N(C)CCC[C@@]1(c2ccc(F)cc2)OCc2cc(C#N)ccc21 | ADRA1A | ligand displacement, radioligand | – | Ki | 4.6 µM |
| C[C@H]1CC[C@@]2(OC1)O[C@H]1C[C@H]3[C@@H]4CC[C@@H]5C[C@@H](O[C@@H]6O[C@H](CO)[C@H](O)[C@H](O)[C@H]6O[C@@H]6O[C@H](CO)[C@@H](O)[C@H](O)[C@H]6O)CC[C@]5(C)[C@H]4CC[C@]3(C)[C@H]1[C@@H]2C | Angiotensin-converting enzyme 2 (ACE2, Homo sapiens, UniProt Q9BYF1) | binding | – | Kd | 61.7 µM |
| Cc1cc(O)cc(C)c1C[C@H](C)C(=O)N[C@@H]1C/C=C/CC[C@@H](C(N)=O)NC(=O)[C@H](Cc2ccccc2)NC(=O)[C@H](Cc2ccccc2)NC1=O | OPRK1 | ligand displacement, radioligand | cell membranes | Ki | 0.635 µM |
| CC[C@H](C)[C@H](NC(=O)[C@H](CCCNC(=N)N)NC(=O)[C@H](CC(C)C)NC(=O)[C@@H](N)Cc1ccccc1)C(=O)N[C@@H](CCCNC(=N)N)C(=O)N1CCC[C@H]1C(=O)N[C@@H](CCCCN)C(=O)O | ADRA1A | cell-free assay, radioligand | – | Ki | > 10 µM |
| Cc1nccc2c1[nH]c1ccccc12 | Amine oxidase [flavin-containing] A (MAOA, Homo sapiens, UniProt P21397) | enzyme activity, inhibitor | – | Ki | 0.58 µM |
